A3G deaminase: APOBEC3G DNA deaminase inhibitors, primary screen, biochemical, fluorescence, single-stranded DNA substrate, uHTS | 330,000 compounds, 0.28% hits | inhibition, % at 20 µM | recombinant A3G, ssDNA deamination FAM/TAMRA fluorescence | DNA dC->dU-editing enzyme APOBEC-3G (Homo sapiens), Q9HC16;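 active means inhibition of at least 40% at 20 µM, with no more than 30% in the related APOBEC3A deaminase screen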;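 further: plate controls were DMSO wells with A3G for no effect and wells lacking A3G enzyme for full effect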
FN deposit inh: inhibitors of fibronectin matrix deposition, primary screen, AH1F cells, Alexa488-fibronectin fluorescence, plate reader | 350,000 compounds, 0.086% hits | inhibition, % at 12.6 µM | AID 743247, 2014 | AH1F fibroblasts, overnight;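 active means mean inhibition across replicates of 30% or more, regardless of how many single replicates reach that level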;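 further: positive control wells lacked labelled fibronectin entirely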
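Assay system: AH1F fibroblasts assembling fluorescent fibronectin matrix; Amount: 10000 AH1F cells per well; Buffer or medium: DMEM, 2% serum; Probe or stimulus: Alexa488-fibronectin, 24 nM final in well; Doses: single compound dose, delivered by pin transfer; Incubation: 1 h adhesion, overnight exposure; Measured by: fluorescence 485/525 nm; Read-out: fibronectin deposition inhibition.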
A3A deaminase: APOBEC3A ssDNA deaminase inhibitors, primary screen, selectivity assay for APOBEC3G inhibitor project, biochemical, FAM/TAMRA oligo cleavage fluorescence; DNA dC->dU-editing enzyme APOBEC-3A (Homo sapiens), P31941; recombinant A3A, FAM/TAMRA ssDNA deamination fluorescence; inhibition, % at 20 µM; 330,000 compounds, 0.41% hits;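 active means at least 40% inhibition at 20 µM here, with at most 30% in a related deaminase screen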;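 further: plate controls were A3A with DMSO for no effect and wells lacking A3A enzyme for full effect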
ABHD5 PLIN5 PPI: ABHD5-PLIN5 interaction inhibitors, primary screen, cell lysate, split luciferase complementation, luminescence; Perilipin-5 (Homo sapiens) + 1-acylglycerol-3-phosphate O-acyltransferase ABHD5 (Homo …; Split G. princeps luciferase complementation, 4 h; inhibition, % at 4 µM; 360,000 compounds, 0.78% hits; AID 602281, 2012;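 active means inhibition above the mean inhibition across every tested compound plus 3 SD, cut at about 22% in these data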;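 further: 0% = DMSO only wells and the 100% control is not disclosed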
Target sequence (Q00G26 whole entry, looked up): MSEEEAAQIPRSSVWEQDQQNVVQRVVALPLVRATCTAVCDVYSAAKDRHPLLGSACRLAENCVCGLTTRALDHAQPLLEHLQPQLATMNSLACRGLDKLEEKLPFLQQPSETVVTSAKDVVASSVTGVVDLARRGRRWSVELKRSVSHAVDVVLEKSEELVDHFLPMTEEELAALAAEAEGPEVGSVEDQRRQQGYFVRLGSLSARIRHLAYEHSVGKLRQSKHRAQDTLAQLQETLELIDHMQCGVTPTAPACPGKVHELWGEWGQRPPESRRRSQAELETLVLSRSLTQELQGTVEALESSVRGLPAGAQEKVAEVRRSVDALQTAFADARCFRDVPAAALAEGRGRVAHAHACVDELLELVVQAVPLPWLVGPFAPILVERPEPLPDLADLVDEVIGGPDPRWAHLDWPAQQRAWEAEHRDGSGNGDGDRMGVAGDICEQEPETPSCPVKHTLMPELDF
Target sequence (Q8WTS1 whole entry, looked up): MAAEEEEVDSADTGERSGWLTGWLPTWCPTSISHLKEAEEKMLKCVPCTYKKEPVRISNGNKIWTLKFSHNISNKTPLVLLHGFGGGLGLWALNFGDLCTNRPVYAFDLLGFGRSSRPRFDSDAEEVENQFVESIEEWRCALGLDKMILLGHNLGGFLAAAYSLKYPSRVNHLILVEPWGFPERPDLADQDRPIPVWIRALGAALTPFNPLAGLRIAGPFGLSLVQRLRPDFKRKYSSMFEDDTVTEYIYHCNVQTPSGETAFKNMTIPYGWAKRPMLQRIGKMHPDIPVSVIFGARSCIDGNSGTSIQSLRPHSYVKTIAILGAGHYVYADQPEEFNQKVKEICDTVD
ABHD5-PLIN5 conf: ABHD5-PLIN5 interaction inhibitors, confirmation, biochemical, luminescence; inhibition, % at 4 µM; 2,200 compounds, 67% hits; shares compounds with ABHD5 PLIN5 PPI; in the data active means inhibition above about 23%;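 further: 0% = DMSO vehicle wells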
HNF4 counter: HNF4 dimerization inhibitors, counter-screen for ABHD5-PLIN5 interaction inhibitor project, biochemical, split-luciferase complementation, luminescence. shares compounds with ABHD5 PLIN5 PPI. 2,200 compounds, 77% hits. inhibition, % at 4 µM;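 active means mean inhibition across replicate wells exceeding the computed hit threshold, cut at about 13% in these data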;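 further: light from luciferase halves that rejoin when HNF4 fusion proteins dimerize; 0% = DMSO only wells and the 100% control is not given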
The depositor's hits bear a star. Most compounds without a hit are left out; they make up all but 1.2% or so of the library.

What do the screens show for `CCc1cccc2c(C(=O)CSc3nncn3-c3ccccc3OC)c[nH]c12`?
A3G deaminase: -0.6; FN deposit inh: -0.3; A3A deaminase: 2.1; ABHD5 PLIN5 PPI: 24.3*; ABHD5-PLIN5 conf: 7.7; HNF4 counter: -0.4

How did CSCCC(c1nc2ccccc2[nH]1)n1c(=O)c(-c2ccco2)nc2ccccc21 (configuration not stated) do in these assays?
FN deposit inh: 4.9; ABHD5 PLIN5 PPI: 34.2*; ABHD5-PLIN5 conf: 34.4*; HNF4 counter: 39.7*

How did O=S(=O)(c1ccc2nc(-c3ccco3)c(-c3ccco3)nc2c1)N1CCOCC1 do in these assays?
A3G deaminase: 59.0; A3A deaminase: 77.1; ABHD5 PLIN5 PPI: 25.8*; ABHD5-PLIN5 conf: 78.1*; HNF4 counter: 62.2*

Results for CC(Oc1ccc(Cl)cc1Cl)C(=O)NNC(=O)c1cccnc1 (configuration not stated) ?
A3G deaminase: -4.9; FN deposit inh: 6.7; A3A deaminase: -7.2; ABHD5 PLIN5 PPI: 1.8

Results for Cc1ccc(C2CC(c3cccs3)=NN2C(=O)c2ccc(Br)o2)cc1 (configuration not stated) ?
A3G deaminase: -7.2; A3A deaminase: -4.1; ABHD5 PLIN5 PPI: 24.6*; ABHD5-PLIN5 conf: 45.0*; HNF4 counter: 58.3*

What do the screens show for `COc1ccc(/C=C/C(=O)c2ccc3c(c2)OCCO3)cc1[N+](=O)[O-]`?
A3G deaminase: -2.1; A3A deaminase: 1.5; ABHD5 PLIN5 PPI: 13.9

Results for O=C1/C(=C\c2ccncc2)CCc2ccccc21 ?
A3G deaminase: -4.4; FN deposit inh: 4.7; A3A deaminase: -2.6; ABHD5 PLIN5 PPI: 31.8*; ABHD5-PLIN5 conf: 63.3*; HNF4 counter: 60.0*

What do the screens show for `CC(C)NC(=O)/C(C#N)=C/c1cccc(NC(=O)c2ccccc2Cl)c1`?
A3G deaminase: -6.9; FN deposit inh: 5.8; A3A deaminase: -3.6; ABHD5 PLIN5 PPI: 28.2*; ABHD5-PLIN5 conf: 65.2*; HNF4 counter: 56.7*

What do the screens show for `Cc1cccn2c(=O)c3cc(C(=O)NCc4ccco4)c(=N)n(C(C)C)c3nc12`?
A3G deaminase: 6.2; FN deposit inh: -11.3; A3A deaminase: 8.9; ABHD5 PLIN5 PPI: 27.5*; ABHD5-PLIN5 conf: 5.9; HNF4 counter: 18.2*

How did COc1ccc(C#Cc2ccc3c(c2)[C@@H]2[C@@H](CCN2C(=O)C2CCCCC2)[C@@H](CO)N3)cc1 do in these assays?
FN deposit inh: -3.9

What do the screens show for `COc1ccccc1CNc1nc(NCc2ccccc2OC)c2sccc2n1`?
FN deposit inh: 11.9; ABHD5 PLIN5 PPI: 2.9

What do the screens show for `COc1cccc(NC(=O)CCc2nnc3ccc(NCc4ccco4)nn23)c1`?
A3G deaminase: -1.9; FN deposit inh: -2.0; A3A deaminase: 0.3; ABHD5 PLIN5 PPI: 28.8*; ABHD5-PLIN5 conf: 7.7; HNF4 counter: 9.2

Results for O=C(C[C@@H]1CC[C@@H]2[C@H](COC[C@@H](O)CN2C(=O)c2ccccn2)O1)NC1CCC1 ?
FN deposit inh: 6.4

How did CCCN(C[C@@H]1N[C@@H](CO)[C@H]1c1ccc(-c2cccnc2)cc1)C(C)=O do in these assays?
FN deposit inh: -16.2

How did O=C1Cc2ccccc2Sc2c(OCCN3CCCCC3)cccc21 do in these assays?
A3G deaminase: -1.8; FN deposit inh: 3.5; A3A deaminase: -0.1; ABHD5 PLIN5 PPI: 24.8*; ABHD5-PLIN5 conf: 4.3; HNF4 counter: 12.3

What do the screens show for `CN1c2ccc(C#Cc3cccnc3)cc2[C@H]2[C@H](CCN2C(=O)C2CCCC2)[C@H]1CO`?
FN deposit inh: 11.3

What do the screens show for `Cc1ccc2cccnc2c1NC(=S)NC(=O)c1ccccc1`?
A3G deaminase: 0.4; FN deposit inh: 13.5; A3A deaminase: 0.8; ABHD5 PLIN5 PPI: 35.5*; ABHD5-PLIN5 conf: 14.5; HNF4 counter: 31.6*

What do the screens show for `Cc1ccc(/C=C2/NC(=O)N(Cc3ccccc3F)C2=O)o1`?
A3G deaminase: -2.0; FN deposit inh: 0.2; A3A deaminase: 0.9; ABHD5 PLIN5 PPI: 40.2*; ABHD5-PLIN5 conf: 17.5; HNF4 counter: 80.6*

Results for O=C(c1ccc(F)cc1)N1CC(=O)N2[C@@H](CO)[C@@H](c3ccc(C#CC4CCCC4)cc3)[C@@H]2C1 ?
FN deposit inh: 10.2

How did CN(C)C(=O)C[C@@H]1CC[C@@H]2[C@H](COC[C@@H](O)CN2C(=O)C2CC2)O1 do in these assays?
FN deposit inh: -11.7

How did O=C(N[C@@H]1CC[C@H](CCNC(=O)C2CCOCC2)O[C@H]1CO)c1ccccn1 do in these assays?
FN deposit inh: -1.9

What do the screens show for `OC(CC(O)c1ccccc1)c1ccccc1` (configuration not stated)?
ABHD5 PLIN5 PPI: -6.8

Results for O=C(C[n+]1cccc(CNC(=O)c2ccc(OC(F)F)cc2)c1)Nc1ccc(SC(F)F)cc1 ?
A3G deaminase: -6.1; FN deposit inh: -10.8; A3A deaminase: 2.0; ABHD5 PLIN5 PPI: 28.6*; ABHD5-PLIN5 conf: 16.1; HNF4 counter: 3.0

Results for O=C(NC1CCCCC1)[C@H]1[C@H](CO)[C@H]2Cn3c(ccc(-c4ccccc4)c3=O)[C@@H]1N2 ?
FN deposit inh: 4.1

What do the screens show for `COc1ccc(OC)c2sc(NC(=O)C(C)C)nc12`?
A3G deaminase: -6.9; FN deposit inh: -6.0; A3A deaminase: -4.5; ABHD5 PLIN5 PPI: 4.5

Results for CCN(CC)c1ccc(C(=O)NNC(=O)CCl)cc1 ?
A3G deaminase: -13.7; FN deposit inh: 8.1; A3A deaminase: -2.0; ABHD5 PLIN5 PPI: -1.8

How did O=C(NCc1ccc2c(c1)OCO2)c1ccc(Br)cc1 do in these assays?
A3G deaminase: -3.6; FN deposit inh: -5.8; A3A deaminase: -4.3; ABHD5 PLIN5 PPI: 0.0

Results for CC(=O)Nc1ccc(S(=O)(=O)N2c3ccc(F)cc3CCC2C)cc1 (configuration not stated) ?
A3G deaminase: -8.0; FN deposit inh: 7.3; A3A deaminase: -1.5; ABHD5 PLIN5 PPI: 27.0*; ABHD5-PLIN5 conf: 45.9*; HNF4 counter: 5.5

Results for CNC[C@@H]1Oc2ccc(NC(=O)CCN3CCOCC3)cc2C(=O)N([C@@H](C)CO)C[C@H]1C ?
FN deposit inh: 2.9
